Experimental data: ChEMBL document CHEMBL1122130, “Nonsteroidal antiinflammatory agents. 1. 10,11-Dihydro-11-oxodibenz[b, f]oxepinacetic acids and related compounds” (J Med Chem, 1982)

How the values were obtained:
Rattus norvegicus [1] = test: Effective dose for antiinflammatory activity in carrageenan paw edema assay in rats after oral administration; type: functional
In short: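 Male Wistar rats (120-150 g; 5-10 per dose) were dosed orally in 0.5% aqueous tragacanth. Edema was induced by subcutaneous injection of 1% aqueous carrageenan into the left hind paw.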

Mus musculus = organism: Mus musculus; test: Effective dose for analgesic activity in mice; type: functional
In short: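 Female ddN mice (18-22 g; 5-15 per dose) received compound in 0.5% aqueous tragacanth. Writhing was induced by intraperitoneal 0.03% phenylquinone, and writhes were counted over 15 min. ED50 was calculated by Litchfield–Wilcoxon.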

Rattus norvegicus [2] = test: Compound was evaluated for the induction no of gastric ulcers in rats when administered perorally; type: functional, Stomach
In short: (§1)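 Male Wistar rats were fasted 24 h and given compound once orally in 0.5% aqueous tragacanth. Stomachs were removed 6 h later and examined macroscopically. UD50 (dose causing ulcers in 50% of rats) was taken from each compound's regression line.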

[3] = Lethal dose determined in rats when administered perorally; type: toxicity, organism-based; settings: rat, in vivo, po
In short: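 Male Wistar rats (150-230 g), dosed orally with compound dissolved or suspended in 0.5% aqueous tragacanth. LD50 taken from mortality over 7 days and calculated by the Litchfield-Wilcoxon method.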

Rattus norvegicus [4] = organism: Rattus norvegicus; test: Analgesic activity measured as silver nitrate induced arthritic pain in rats; type: functional
In short: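 Pain in the arthritic rat paw was provoked with silver nitrate. Compounds were given in 0.5% aqueous tragacanth, and ED50 was calculated by the Litchfield–Wilcoxon method.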

Rattus norvegicus [5] = test: compound was evaluated for the induction no of gastric ulcers in rats when administered perorally; type: functional, Stomach; in short: as §1
Rattus norvegicus [6] = organism: Rattus norvegicus; test: Antipyretic activity measured as yeast induced fever assay in rats; type: functional
In short: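 Male Wistar rats (350-500 g); hyperthermia induced by subcutaneous injection of 15% yeast suspension. Test compounds dissolved or suspended in 0.5% aqueous tragacanth and administered. ED50 calculated by the Litchfield–Wilcoxon method.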

Rattus norvegicus [7] = test: Compound was evaluated for the induction of gastric ulcers in rats after oral administration; type: functional; settings: Stomach; in short: as §1

Row | SMILES | ED50 (Rattus norvegicus [1]) [mg/kg] | ED50 (Mus musculus) [mg/kg] | further results
1 | O=C(O)Cc1ccc2c(c1)Oc1ccccc1NC2=O | > 80 | > 100 | 
2 | Cc1ccc2c(c1)CC(O)c1cc(CC(=O)O)ccc1O2 (stereo not given) | > 80 | > 100 | 
3 | O=C(O)Cc1ccc2c(c1)C(O)Cc1cc(Cl)ccc1O2 (stereo not given) | > 80 | > 100 | 
4 | O=C(O)Cc1ccc2c(c1)C=Cc1ccc(Cl)cc1O2 | 61.4 | 9.53 | 
5 | Cc1ccc2c(c1)C=Cc1cc(C(C)C(=O)O)ccc1S2 (stereo not given) | > 80 | > 100 | 
6 | Cc1ccc2c(c1)C=Cc1cc(CC(=O)O)ccc1O2 | > 80 | > 100 | 
7 | Cc1ccc2c(c1)CC(O)c1cc(C(C)C(=O)O)ccc1O2 (stereo not given) | > 80 | > 100 | 
8 | CC(C(=O)O)c1ccc2c(c1)C(=O)Cc1ccccc1O2 (stereo not given) |  | 17.8 | 
9 | CC(C(=O)O)c1ccc2c(c1)C=Cc1ccccc1O2 (stereo not given) | ≥ 80 | > 100 | 
10 | O=C(O)Cc1ccc2c(c1)C(O)Cc1ccc(Cl)cc1O2 (stereo not given) | > 80 | > 100 | 
11 | Cc1ccc2c(c1)CC(O)c1cc(C(C)C(=O)O)ccc1S2 (stereo not given) | > 80 | > 100 | 
12 | O=C(O)Cc1ccc2c(c1)C=Cc1ccccc1O2 | 28.3 | > 100 | 
13 | Cc1ccc2c(c1)CC(=O)c1cc(C(C)C(=O)O)ccc1S2 (stereo not given) |  | 3.1 | UD50 (Rattus norvegicus [2]): 11.3 mg/kg; LD50 [3]: > 100 mg/kg
14 | O=C(O)Cc1ccc2c(c1)C(=O)Cc1ccc(Cl)cc1O2 | ≥ 80 | > 100 | 
15 | O=C(O)Cc1ccc2c(c1)Oc1ccccc1CC2O (stereo not given) | > 80 | > 100 | 
16 | O=C(O)Cc1ccc2c(c1)C=Cc1cc(F)ccc1O2 | > 80 | > 100 | 

Row | SMILES | ED50 (Rattus norvegicus [1]) [mg/kg] | ED50 (Mus musculus) [mg/kg] | further results
17 | O=C(O)Cc1ccc2c(c1)Oc1ccccc1C=C2 | > 80 | > 100 | 
18 | CC(C(=O)O)c1ccc2c(c1)C(=O)Nc1ccccc1O2 (stereo not given) | > 80 | > 100 | 
19 | O=C(O)Cc1ccc2c(c1)C(=O)Cc1ccccc1O2 | 10.8 | 34.4 | 
20 | COc1ccc2c(c1)c(CC(=O)O)c(C)n2C(=O)c1ccc(Cl)cc1 [INDOMETHACIN] |  | 0.62 | ED50 (Rattus norvegicus [4]): 4.3 mg/kg; UD50 (Rattus norvegicus [5]): 8 mg/kg; LD50 [3]: 18.5 mg/kg; ED50 (Rattus norvegicus [6]): 0.22 mg/kg
21 | O=C(O)Cc1ccc2c(c1)C(O)Cc1cc(F)ccc1O2 (stereo not given) | > 80 | > 100 | 
22 | O=C(O)Cc1ccc2c(c1)C(=O)Nc1ccccc1O2 | > 80 | > 100 | 
23 | Cc1ccc2c(c1)C=Cc1cc(C(C)C(=O)O)ccc1O2 (stereo not given) | > 80 | > 100 | 
24 | O=C(O)Cc1ccc2c(c1)C(=O)Cc1cc(Cl)ccc1O2 | ≥ 80 | ≥ 100 | 
25 | O=C(O)Cc1ccc2c(c1)Oc1ccccc1CC2=O | 56.9 | ≥ 100 | 
26 | Cc1ccc2c(c1)CC(=O)c1cc(C(C)C(=O)O)ccc1O2 (stereo not given) [BERMOPROFEN] |  | 6.51 | ED50 (Rattus norvegicus [7]): 13.8 mg/kg; LD50 [3]: 147 mg/kg
27 | O=C(O)Cc1ccc2c(c1)C(O)Cc1ccccc1O2 (stereo not given) | 24.3 | 44.6 | 
28 | O=C(O)Cc1ccc2c(c1)C(=O)Cc1cc(F)ccc1O2 | ≥ 80 | > 100 | 
29 | Cc1ccc2c(c1)CC(=O)c1cc(CC(=O)O)ccc1O2 |  | 13.8 | 
30 | O=C(O)Cc1ccc2c(c1)C=Cc1cc(Cl)ccc1O2 | > 80 | > 100 | 
31 | CC(C(=O)O)c1ccc2c(c1)C(O)Cc1ccccc1O2 (stereo not given) | > 80 | > 100 | 
